# Results reported in ChEMBL document CHEMBL4765270, “Piperidine propionamide as a scaffold for potent sigma-1 receptor antagonists and mu opioid receptor agonists for treating neuropathic pain” (Eur J Med Chem, 2020).
# Active and inactive are the calls of the source. No cut-off for these calls is given here.
# Assays:
# [1] = biological target: Sigma non-opioid intracellular receptor 1 (Cavia porcellus, UniProt Q60492); test: Displacement of [3H]-(+)-pnetazocin from sigma1 receptor in guinea pig brain membrane incubated for 150 mins by liquid scintillation counting method; assay type: cell membranes
# Sigma non-opioid intracellular receptor 1, sequence (Q60492 whole entry): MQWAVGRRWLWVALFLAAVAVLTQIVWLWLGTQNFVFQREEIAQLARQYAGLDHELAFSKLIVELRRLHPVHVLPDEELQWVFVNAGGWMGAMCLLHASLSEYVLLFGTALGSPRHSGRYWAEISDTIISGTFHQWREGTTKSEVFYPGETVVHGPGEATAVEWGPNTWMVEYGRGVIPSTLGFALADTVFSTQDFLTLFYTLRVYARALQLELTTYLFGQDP
# Mus musculus [2] = test: Antiallodynic activity against formalin-induced nociceptive behavior in ICR mouse assessed as licking/biting time at 50 mg/kg, sc pre-treated for 30 mins followed by formalin-stimulation and measured up to 5 mins; assay type: functional; details: time min <=35
# Outline: (§1)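 Male/female unspecified ICR mice (n=10 per group) given test compound s.c. or vehicle 30% PEG 400 (4 mL/kg) 30 min before intraplantar injection of 100 µL 5% formalin (1.85% formaldehyde) into right hind paw; time spent licking/biting recorded 0-5 min (phase I) and 15-45 min (phase II); antinociception % = (LT vehicle − LT drug)/LT vehicle × 100; mean ± SEM.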
# Mus musculus [3] = test: Antiallodynic activity against formalin-induced nociceptive behavior in ICR mouse assessed as licking/biting time at 100 mg/kg, sc pre-treated for 30 mins followed by formalin-stimulation and measured up to 15 to 30 mins; assay type: functional; details: time min <=45; outline: as §1
# [4] = Toxicity in sc dosed ICR mouse assessed as mortality after 24 hrs; assay type: organism-based; details: in vivo
# Homo sapiens [5] = organism: Homo sapiens; test: Inhibition of adrenergic alpha1 receptor (unknown origin) at 1 uM relative to control
# [6] = biological target: Cannabinoid receptor 2 (Homo sapiens) (UniProt P34972); test: Inhibition of CB2 receptor (unknown origin) at 1 uM relative to control
# Cannabinoid receptor 2 (Homo sapiens), sequence (P34972 whole entry): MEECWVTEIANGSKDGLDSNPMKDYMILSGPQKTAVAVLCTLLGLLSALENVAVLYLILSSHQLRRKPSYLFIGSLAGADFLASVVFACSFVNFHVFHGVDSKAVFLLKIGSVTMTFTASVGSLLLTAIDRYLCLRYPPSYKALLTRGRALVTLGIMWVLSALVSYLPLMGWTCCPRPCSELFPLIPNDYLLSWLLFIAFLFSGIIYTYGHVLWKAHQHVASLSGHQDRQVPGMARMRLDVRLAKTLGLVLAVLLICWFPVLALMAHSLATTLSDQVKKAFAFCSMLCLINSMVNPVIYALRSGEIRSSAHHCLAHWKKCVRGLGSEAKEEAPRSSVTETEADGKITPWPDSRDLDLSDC
# Homo sapiens [7] = organism: Homo sapiens; test: Inhibition of NMDA receptor (unknown origin) at 1 uM relative to control
# [8] = biological target: Histamine H3 receptor (Homo sapiens) (UniProt Q9Y5N1); test: Inhibition of histamine H3 receptor (unknown origin) at 1 uM relative to control
# Histamine H3 receptor (Homo sapiens), sequence (Q9Y5N1 whole entry): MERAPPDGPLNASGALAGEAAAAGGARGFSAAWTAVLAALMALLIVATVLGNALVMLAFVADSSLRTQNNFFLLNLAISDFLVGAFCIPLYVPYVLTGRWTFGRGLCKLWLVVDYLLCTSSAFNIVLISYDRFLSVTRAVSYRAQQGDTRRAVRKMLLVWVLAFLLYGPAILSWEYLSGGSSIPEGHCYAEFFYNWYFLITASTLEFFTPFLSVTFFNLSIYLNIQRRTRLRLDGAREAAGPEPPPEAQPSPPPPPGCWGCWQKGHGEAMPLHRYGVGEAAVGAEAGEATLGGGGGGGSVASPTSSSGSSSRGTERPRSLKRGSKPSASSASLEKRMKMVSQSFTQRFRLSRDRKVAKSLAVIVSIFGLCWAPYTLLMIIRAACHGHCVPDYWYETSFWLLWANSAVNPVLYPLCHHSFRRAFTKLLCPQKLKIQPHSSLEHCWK
# Mus musculus [9] = test: Antiallodynic activity against formalin-induced nociceptive behavior in ICR mouse assessed as licking/biting time at 12.5 mg/kg, sc pre-treated for 30 mins followed by formalin-stimulation and measured up to 15 to 30 mins; assay type: functional; details: time min <=45; outline: as §1
# Mus musculus [10] = test: Antiallodynic activity against formalin-induced nociceptive behavior in ICR mouse assessed as licking/biting time at 50 mg/kg, sc pre-treated for 30 mins followed by formalin-stimulation and measured up to 15 to 30 mins; assay type: functional; details: time min <=45; outline: as §1
# Rattus norvegicus [11] = test: Antinociceptive activity in CCI-induced sc dosed Sprague-Dawley rat model of neuropathic pain assessed as paw withdrawal latency after 15 days; assay type: functional; details: 360 h, time 15 day
# Homo sapiens [12] = organism: Homo sapiens; test: Inhibition of adrenergic alpha2 receptor (unknown origin) at 1 uM relative to control
# [13] = biological target: 5-hydroxytryptamine receptor 2A (Homo sapiens) (UniProt P28223); test: Inhibition of 5HT2A receptor (unknown origin) at 1 uM relative to control
# 5-hydroxytryptamine receptor 2A (Homo sapiens), sequence (P28223 whole entry): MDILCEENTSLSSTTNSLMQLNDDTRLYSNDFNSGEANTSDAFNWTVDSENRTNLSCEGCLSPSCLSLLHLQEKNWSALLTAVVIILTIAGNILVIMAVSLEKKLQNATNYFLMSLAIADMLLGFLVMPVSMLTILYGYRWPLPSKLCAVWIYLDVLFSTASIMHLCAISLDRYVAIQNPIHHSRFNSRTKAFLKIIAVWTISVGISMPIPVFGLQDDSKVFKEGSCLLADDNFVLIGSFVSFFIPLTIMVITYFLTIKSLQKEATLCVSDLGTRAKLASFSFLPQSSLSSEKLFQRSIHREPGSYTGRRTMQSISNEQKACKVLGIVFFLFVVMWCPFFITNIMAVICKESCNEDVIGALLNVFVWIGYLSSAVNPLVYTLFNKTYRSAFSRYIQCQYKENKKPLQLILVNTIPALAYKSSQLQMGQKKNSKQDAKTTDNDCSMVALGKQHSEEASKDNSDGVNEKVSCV
# [14] = biological target: Cannabinoid receptor 1 (Homo sapiens) (UniProt P21554); test: Inhibition of CB1 receptor (unknown origin) at 1 uM relative to control
# Cannabinoid receptor 1 (Homo sapiens), sequence (P21554 whole entry): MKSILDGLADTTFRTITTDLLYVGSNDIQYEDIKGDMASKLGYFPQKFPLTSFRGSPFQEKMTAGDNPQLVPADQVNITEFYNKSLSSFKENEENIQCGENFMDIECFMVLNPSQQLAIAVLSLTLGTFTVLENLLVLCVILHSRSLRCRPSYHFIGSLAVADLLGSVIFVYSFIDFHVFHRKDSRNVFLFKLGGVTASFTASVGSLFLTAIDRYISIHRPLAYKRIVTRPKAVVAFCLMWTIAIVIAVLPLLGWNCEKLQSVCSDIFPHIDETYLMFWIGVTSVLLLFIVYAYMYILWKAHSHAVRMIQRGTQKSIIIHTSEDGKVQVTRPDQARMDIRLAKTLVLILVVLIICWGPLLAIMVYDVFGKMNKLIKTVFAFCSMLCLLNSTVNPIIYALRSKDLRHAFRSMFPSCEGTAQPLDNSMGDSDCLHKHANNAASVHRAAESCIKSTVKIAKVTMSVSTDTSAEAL
# [15] = biological target: T1, 5-hydroxytryptamine receptor 1A (Homo sapiens) (UniProt P08908); test: Inhibition of 5HT1A receptor (unknown origin) at 1 uM relative to control
# T1 sequence (whole entry): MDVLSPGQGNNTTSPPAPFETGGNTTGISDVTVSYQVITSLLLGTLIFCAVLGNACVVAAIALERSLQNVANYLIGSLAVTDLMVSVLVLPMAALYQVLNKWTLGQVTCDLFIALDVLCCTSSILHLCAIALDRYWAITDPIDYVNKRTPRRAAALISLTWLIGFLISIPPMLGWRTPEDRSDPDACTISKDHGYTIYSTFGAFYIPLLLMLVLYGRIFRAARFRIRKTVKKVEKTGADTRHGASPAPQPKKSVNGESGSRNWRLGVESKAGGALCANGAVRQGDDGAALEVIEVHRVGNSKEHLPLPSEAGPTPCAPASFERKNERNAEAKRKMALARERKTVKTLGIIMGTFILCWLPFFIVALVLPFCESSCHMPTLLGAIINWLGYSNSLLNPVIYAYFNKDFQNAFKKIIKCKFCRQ
# Mus musculus [16] = test: Antiallodynic activity against formalin-induced nociceptive behavior in sc dosed ICR mouse assessed as licking/biting time pre-treated for 30 mins followed by formalin-stimulation and measured up to 15 to 30 mins; assay type: functional; details: dose 12.5-100 mg/kg, time min <=45; outline: as §1
# Homo sapiens [17] = organism: Homo sapiens; test: Inhibition of sigma 2 receptor (unknown origin) at 1 uM relative to control
# Mus musculus [18] = test: Antiallodynic activity against formalin-induced nociceptive behavior in ICR mouse assessed as licking/biting time at 25 mg/kg, sc pre-treated for 30 mins followed by formalin-stimulation and measured up to 15 to 30 mins; assay type: functional; details: time min <=45; outline: as §1
# [19] = biological target: Sodium-dependent serotonin transporter (Homo sapiens) (UniProt P31645); test: Inhibition of 5-HT transporter (unknown origin) at 1 uM relative to control
# Sodium-dependent serotonin transporter (Homo sapiens), sequence (P31645 whole entry, looked up): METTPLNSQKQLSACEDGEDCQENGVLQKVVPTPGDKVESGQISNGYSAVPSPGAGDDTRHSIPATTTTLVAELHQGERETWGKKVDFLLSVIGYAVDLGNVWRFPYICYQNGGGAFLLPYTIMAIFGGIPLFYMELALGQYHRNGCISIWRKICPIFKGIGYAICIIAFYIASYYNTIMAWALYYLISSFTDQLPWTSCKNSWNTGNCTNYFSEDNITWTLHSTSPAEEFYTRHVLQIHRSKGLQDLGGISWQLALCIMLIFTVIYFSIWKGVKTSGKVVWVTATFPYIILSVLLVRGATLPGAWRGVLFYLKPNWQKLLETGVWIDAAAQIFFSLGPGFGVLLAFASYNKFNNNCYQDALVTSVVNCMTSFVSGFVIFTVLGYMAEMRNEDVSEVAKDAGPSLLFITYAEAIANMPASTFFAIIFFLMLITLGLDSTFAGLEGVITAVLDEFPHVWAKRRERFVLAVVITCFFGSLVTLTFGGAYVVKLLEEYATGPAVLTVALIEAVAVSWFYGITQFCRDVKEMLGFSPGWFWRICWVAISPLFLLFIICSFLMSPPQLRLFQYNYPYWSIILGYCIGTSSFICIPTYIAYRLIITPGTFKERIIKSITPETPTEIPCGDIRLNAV
# [20] = biological target: Sodium-dependent noradrenaline transporter (Homo sapiens) (UniProt P23975); test: Inhibition of noradrenaline transporter (unknown origin) at 1 uM relative to control
# Sodium-dependent noradrenaline transporter (Homo sapiens), sequence (P23975 whole entry): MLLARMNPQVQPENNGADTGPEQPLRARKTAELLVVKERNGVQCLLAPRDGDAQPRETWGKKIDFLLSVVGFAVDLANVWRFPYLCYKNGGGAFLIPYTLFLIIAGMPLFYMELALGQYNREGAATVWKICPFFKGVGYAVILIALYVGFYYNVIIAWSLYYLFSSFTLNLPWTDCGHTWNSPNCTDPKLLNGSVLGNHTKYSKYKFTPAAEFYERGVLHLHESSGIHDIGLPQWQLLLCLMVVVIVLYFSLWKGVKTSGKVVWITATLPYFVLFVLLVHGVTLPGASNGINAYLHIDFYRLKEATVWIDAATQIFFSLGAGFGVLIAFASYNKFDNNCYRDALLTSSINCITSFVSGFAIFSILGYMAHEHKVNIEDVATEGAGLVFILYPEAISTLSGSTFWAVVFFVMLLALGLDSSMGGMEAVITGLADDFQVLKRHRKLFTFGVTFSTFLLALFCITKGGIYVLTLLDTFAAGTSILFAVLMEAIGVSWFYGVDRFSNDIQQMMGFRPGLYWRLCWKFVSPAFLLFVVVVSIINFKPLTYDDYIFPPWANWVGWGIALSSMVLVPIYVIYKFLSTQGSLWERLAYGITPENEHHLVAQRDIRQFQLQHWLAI
# [21] = Therapeutic index, ratio of LD50 for toxicity in ICR mouse to ED50 for antiallodynic activity against formalin-induced nociceptive behavior in ICR mouse; details: read-out: Ratio LD50/ED50
# Outline: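 TI = LD50/ED50: LD50 from s.c. acute toxicity in mice, ED50 from phase II of formalin test (s.c. dosing 30 min before formalin, 12.5–100 mg/kg).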
# Rattus norvegicus [22] = test: Antinociceptive activity in CCI-induced Sprague-Dawley rat model of neuropathic pain assessed as paw withdrawal latency at 50 mg/kg, sc after 15 days; assay type: functional, organism-based; details: time 15.0 day
# Mu-type opioid receptor = Mu-type opioid receptor (Cavia porcellus, UniProt P97266); test: Displacement of [3H]DAMGO from mu opioid receptor in guinea pig brain membrane incubated for 2.5 hrs by scintillation counting method; assay type: cell membranes
# Mu-type opioid receptor, sequence (P97266 whole entry): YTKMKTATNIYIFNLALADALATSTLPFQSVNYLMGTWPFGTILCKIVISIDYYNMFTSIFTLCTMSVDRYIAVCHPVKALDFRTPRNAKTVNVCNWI
structure (smiles),measurement,setting,value
CCC(=O)N(CCN1CCC(Cc2ccccc2)CC1)c1cccc(C(F)(F)F)n1,Ki,[1],835 nM
CCC(=O)N(CCN1CCC(Cc2ccc(F)cc2)CC1)c1ccc(OC)cc1,Time,Mus musculus [2],21 s
same,Time,Mus musculus [3],41 s
same,LD50 at 24 h,[4],397 mg/kg
same,inhibition,Homo sapiens [5],24.7%
same,inhibition,[6],32.6%
same,inhibition,Homo sapiens [7],14.3%
same,inhibition,[8],34.6%
same,Time,Mus musculus [9],201 s
same,Time,Mus musculus [10],63 s
same,ED50,Rattus norvegicus [11],44.1 mg/kg
same,inhibition,Homo sapiens [12],45.9%
same,inhibition,[13],43.6%
same,inhibition,[14],20.8%
same,inhibition,[15],45.2%
same,Ki,[1],1.86 nM
same,Activity,Mus musculus [16],Dose-dependent effect
same,ED50,Mus musculus [16],15.1 mg/kg
same,inhibition,Homo sapiens [17],29.1%
same,Time,Mus musculus [18],108 s
same,inhibition,[19],10.9%
same,inhibition,[20],18.5%
CCC(=O)N(CCN1CCC(Cc2ccccc2)CC1)Cc1ccccc1,Ki,[1],18.7 nM
Cc1cc(OCCN2CCOCC2)nn1-c1ccc2ccccc2c1,Activity,Mus musculus [2],Active
same,LD50 at 24 h,[4],357 mg/kg
same,Time,Mus musculus [10],273 s
same,selectivity ratio,[21],12
same,Activity,Rattus norvegicus [22],Active
CCC(=O)N(CCN1CCC(Cc2ccccc2)CC1)c1cc(F)c(F)c(F)c1,Ki,[1],573 nM
CCC(=O)N(CCN1CCC(Cc2ccccc2)CC1)c1ccccn1,Ki,[1],402 nM
CCC(=O)N(CCN1CCC(Cc2ccccc2)CC1)c1ccc(C)cc1,Ki,[1],1.6 nM
CCC(=O)N(CCN1CCC(c2ccccc2)CC1)c1ccc(OC)cc1,Ki,[1],39 nM
CCC(=O)N(CCN1CCC(CCCc2ccccc2)CC1)c1ccc(OC)cc1,Ki,[1],893 nM
CCC(=O)N(CCN1CCC(CCc2ccccc2)CC1)c1ccc(OC)cc1,Ki,[1],372 nM
CCC(=O)N(CCN1CCC(Cc2ccc(C)cc2)CC1)c1ccc(OC)cc1,Ki,[1],35 nM
CCC(=O)N(CCN1CCC(Cc2ccc(C)cc2)CC1)c1ccc(F)cc1,Ki,[1],47 nM
C[C@@H]1[C@@H]2Cc3ccc(O)cc3[C@]1(C)CCN2CCc1ccccc1,Ki,Mu-type opioid receptor,0.2 nM
CCC(=O)N(CCN1CCC(Cc2ccccc2)CC1)C(C)c1ccccc1 (configuration not stated),Ki,[1],17.4 nM
CCC(=O)N(CCCCN1CCC(Cc2ccccc2)CC1)c1ccc(OC)cc1,Ki,[1],18 nM
CCC(=O)N(CCc1ccccc1)CCN1CCC(Cc2ccccc2)CC1,Ki,[1],269 nM
CCC(=O)N(CCCCCN1CCC(Cc2ccccc2)CC1)c1ccc(OC)cc1,Ki,[1],42 nM
CCC(=O)N(CCN1CCC(Cc2ccc(F)cc2)CC1)c1ccc(F)cc1,Time,Mus musculus [2],36 s
same,LD50 at 24 h,[4],416 mg/kg
same,inhibition,Homo sapiens [5],39.9%
same,inhibition,[6],19.9%
same,inhibition,Homo sapiens [7],20.5%
same,inhibition,[8],9.75%
same,Time,Mus musculus [10],110 s
same,inhibition,Homo sapiens [12],32.3%
same,inhibition,[13],34.4%
same,inhibition,[14],17.4%
same,inhibition,[15],23%
same,Ki,[1],1.3 nM
same,inhibition,Homo sapiens [17],31.8%
same,inhibition,[19],44.6%
same,inhibition,[20],28.8%
CCC(=O)N(CCN1CCC(Cc2ccccc2)CC1)c1ncccc1F,Ki,[1],506 nM
C[C@H]1[C@H]2Cc3ccc(O)cc3[C@@]1(C)CCN2CCc1ccccc1,Ki,Mu-type opioid receptor,55 nM
CCC(=O)N(CCN1CCC(Cc2ccc(F)cc2)CC1)c1ccc(C)cc1,Ki,[1],2.4 nM
CCC(=O)N(CCN1CCC(Cc2ccc(C)cc2)CC1)c1ccc(C)cc1,Ki,[1],29 nM
CCC(=O)N(CCCN1CCC(Cc2ccccc2)CC1)c1ccc(OC)cc1,Ki,[1],2.2 nM
CCC(=O)N(CCN1CCC(Cc2ccccc2)CC1)c1ccc(OC)cc1,Ki,[1],1.5 nM
